Results on three compounds are retold here after publication PMC6704442 (ACS Omega, 2019).

For data set [1] the following is noted: literature value for comparison; cited from earlier work.
Data set [2] has as its system H1 histone. As to the kind of experiment: H1 histone binding by steady-state fluorescence quenching. The following applies: 300 K, ±2σ.
In data set [3] the target is human serum albumin (HSA) (Homo sapiens, UniProt P02768). As to the kind of experiment: HSA binding by steady-state fluorescence quenching. The following applies: 300 K, ±2σ. The procedure, abridged: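 Human serum albumin (5 μM, 3 mL, freshly prepared in buffer) was titrated with successive additions of test compound stock at 300 K. Excitation was 283 nm and emission was read at 372 nm, with slits of 1 and 5 nm. Fluorescence was inner-filter corrected. KSV came from the Stern–Volmer equation; Ka and n came from log[(F0−F)/F] versus log[Q]. Performed in triplicate.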
Sequence of human serum albumin (HSA) (P02768 25-609): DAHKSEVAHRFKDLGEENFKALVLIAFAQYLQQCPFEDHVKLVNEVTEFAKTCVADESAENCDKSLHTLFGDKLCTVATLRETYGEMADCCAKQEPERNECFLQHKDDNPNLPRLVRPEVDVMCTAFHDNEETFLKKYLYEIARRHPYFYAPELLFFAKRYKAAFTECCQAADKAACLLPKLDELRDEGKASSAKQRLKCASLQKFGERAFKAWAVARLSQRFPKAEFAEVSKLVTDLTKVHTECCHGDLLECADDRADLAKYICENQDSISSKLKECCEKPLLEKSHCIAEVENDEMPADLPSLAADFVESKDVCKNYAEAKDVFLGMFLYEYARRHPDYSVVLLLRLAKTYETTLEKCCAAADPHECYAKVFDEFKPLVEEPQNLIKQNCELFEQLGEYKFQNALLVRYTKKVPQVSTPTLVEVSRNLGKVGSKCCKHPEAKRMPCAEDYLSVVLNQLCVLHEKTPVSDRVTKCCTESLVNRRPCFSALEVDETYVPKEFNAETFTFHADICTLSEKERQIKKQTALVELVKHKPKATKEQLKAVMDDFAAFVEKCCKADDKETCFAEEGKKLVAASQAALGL

The conditions of data set [4]: 40 mg kg^–1; cited from earlier work.

The structures appear in SMILES notation. “And” between values parts separate entries of the source, which are not always exact repeats. Equal entries are not always repeated.

Consider `Cc1ccc(C(C)C)cc1.[Cl][Ru]([Cl])[PH]12CN3CN(CN(C3)C1)C2` [RAPTA-C], for which, in data set [1], the AUCtotal is 891 μg h L^–1; the CLapp is 0.009 L h^–1; the Vd (commonly a proportionality between amount in the body and measured concentration, not a real space) is on record as 0.153 L; the t1/2e is 11.47 h. Besides, in data set [2], the “KSV × 10^–3 (Stern-Volmer constant), H1” value is on record as 1.85 ± 0.21 × 10^–3 and the “n (number of binding sites), H1” value is reported as 1.06 ± 0.03. Moreover, in data set [3], the “KSV × 10^–3 (Stern-Volmer constant), HSA” value is recorded as 7.06 ± 1.37 × 10^–3 and the “n (number of binding sites), HSA” value worked out at 0.87 ± 0.04.
As to `N.N.[Cl][Pt][Cl]` [cisplatin], in data set [2], the “KSV × 10^–3 (Stern-Volmer constant), H1” value was 2.28 ± 0.59 × 10^–3; the “n (number of binding sites), H1” value was 0.48 and 0.48 ± 0.14. In data set [3], the “KSV × 10^–3 (Stern-Volmer constant), HSA” value is 0.58 ± 0.14 × 10^–3 and the “n (number of binding sites), HSA” value worked out at 1.18 ± 0.21.
Turning to `[Cl][Ru]([Cl])([Cl])[Cl].[Na+].c1ccc2[nH]ncc2c1.c1ccc2[nH]ncc2c1` [KP-1339/IT139, sodium trans-[tetrachloridobis(1H-indazole)ruthenate(III)]], in data set [4], the tmax was 2.5 h.
